Measured values published in ChEMBL document CHEMBL1137387, “Structural determinants of opioid activity in derivatives of 14-aminomorphinones: effects of changes to the chain linking of the C14-amino group to the aryl ring” (J Med Chem, 2006).
Calls of active or inactive are those of the source. The calls are words filed in the database; no cut-off is given here.

Legend:
[1] = molecular target: T1, Delta-type opioid receptor (Homo sapiens, UniProt P41143); assay: Displacement of [3H]Cl-DPDPE from human recombinant delta opioid receptor expressed in CHO cells; type: cell-based
[2] = molecular target: T2, Kappa-type opioid receptor (Homo sapiens, UniProt P41145); assay: Displacement of [3H]U-69593 from human recombinant kappa opioid receptor expressed in CHO cells; type: cell-based
[3] = molecular target: T3, Mu-type opioid receptor (Homo sapiens, UniProt P35372); assay: Displacement of [3H]DAMGO from human recombinant mu opioid receptor expressed in CHO cells; type: cell-based
How it was run: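 Competition binding used membranes of CHO cells transfected with recombinant human MOR, with [3H]DAMGO as the selective radioligand. Affinity is reported as Ki (nM).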

[4] = molecular target: T3, Mu-type opioid receptor; assay: Activity at human recombinant mu opioid receptor expressed in CHO cells assessed as stimulation of [35S]GTP-gamma-S binding relative to DAMGO; type: functional, cell-based
How it was run: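 Membranes of CHO cells transfected with recombinant human MOR were assayed for stimulation of [35S]GTPγS binding. Efficacy is expressed against the standard DAMGO. Values are means of five or six experiments.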

[5] = molecular target: T1, Delta-type opioid receptor; assay: Activity at human recombinant delta opioid receptor expressed in CHO cells assessed as stimulation of [35S]GTP-gamma-S binding; type: functional, cell-based
[6] = molecular target: Kappa-type opioid receptor (Cavia porcellus, UniProt P41144); assay: Displacement of [3H]U-69593 from kappa opioid receptor in guinea pig brain homogenate; type: tissue-based
[7] = molecular target: Mu-type opioid receptor (Cavia porcellus, UniProt P97266); assay: Displacement of [3H]DAMGO from mu opioid receptor in guinea pig brain homogenate; type: tissue-based
[8] = species: Cavia porcellus; assay: Selectivity for guinea pig mu opioid receptor over delta opioid receptor
[9] = molecular target: Opioid receptor (mu and kappa) (Cavia porcellus) (UniProt P41144+P97266); assay: Selectivity for guinea pig mu opioid receptor over kappa opioid receptor; type: protein assay
[10] = system: Mus musculus; assay: Agonist activity in mouse tail withdrawal assay at 1 mg/kg relative to morphine; type: functional
How it was run: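 Antinociception in mice was measured as tail withdrawal from 50 °C water, with a test dose of 1 mg/kg compared against morphine. In a separate arm, the morphine antinociceptive dose–effect curve was determined after 24 h pretreatment to probe delayed MOR antagonism.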

[11] = molecular target: T3, Mu-type opioid receptor; assay: Inhibition of DAMGO-stimulated [35S]GTP-gamma-S binding to mu opioid receptor expressed in C6 cells at 100 nM; type: functional, cell-based
How it was run: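 C6 membranes expressing MOR were preincubated with ligand (100 nM) or vehicle in Tris-HCl buffer for 1 h at 25 °C. They were then centrifuged, resuspended, held at 37 °C to dissociate weakly bound ligand, recentrifuged and washed twice more. Washed membranes (15 µg) were incubated 1 h at 25 °C with increasing DAMGO and buffered [35S]GTPγS, giving DAMGO concentration–effect curves.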

[12] = molecular target: T3, Mu-type opioid receptor; assay: Displacement of [3H]diprenorphine from human mu opioid receptor expressed in C6 cells; type: cell-based
[13] = molecular target: T2, Kappa-type opioid receptor; assay: Displacement of [3H]diprenorphine from human recombinant kappa opioid receptor expressed in C6 cells; type: cell-based
[14] = molecular target: T1, Delta-type opioid receptor; assay: Displacement of [3H]diprenorphine from human recombinant delta opioid receptor expressed in C6 cells; type: cell-based

T1 sequence (P41143 whole entry): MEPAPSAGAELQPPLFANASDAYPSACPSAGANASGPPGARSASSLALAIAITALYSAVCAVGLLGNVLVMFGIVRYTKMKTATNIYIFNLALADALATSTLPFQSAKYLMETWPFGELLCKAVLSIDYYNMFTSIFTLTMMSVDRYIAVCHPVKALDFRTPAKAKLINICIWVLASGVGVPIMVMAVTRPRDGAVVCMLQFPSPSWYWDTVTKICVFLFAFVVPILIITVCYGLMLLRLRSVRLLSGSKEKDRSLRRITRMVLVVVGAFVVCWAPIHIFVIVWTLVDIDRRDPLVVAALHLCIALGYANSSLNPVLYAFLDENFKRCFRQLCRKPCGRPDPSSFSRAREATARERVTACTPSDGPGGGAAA
Sequence of Kappa-type opioid receptor (Cavia porcellus, UniProt P41144) (P41144 whole entry): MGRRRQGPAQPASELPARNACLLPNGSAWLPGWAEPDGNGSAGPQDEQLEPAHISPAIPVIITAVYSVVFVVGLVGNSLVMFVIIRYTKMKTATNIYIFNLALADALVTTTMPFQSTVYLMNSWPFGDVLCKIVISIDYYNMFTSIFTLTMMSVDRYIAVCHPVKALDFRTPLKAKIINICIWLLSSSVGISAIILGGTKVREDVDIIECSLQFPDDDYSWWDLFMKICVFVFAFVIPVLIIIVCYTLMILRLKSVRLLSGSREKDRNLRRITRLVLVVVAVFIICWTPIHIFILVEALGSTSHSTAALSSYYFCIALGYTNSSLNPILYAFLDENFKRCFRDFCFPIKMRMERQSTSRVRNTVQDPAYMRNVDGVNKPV
Sequence of Opioid receptor (mu and kappa) (Cavia porcellus) (P41144 whole entry, looked up): as the sequence (P41144 whole entry) above
Sequence of Opioid receptor (mu and kappa) (Cavia porcellus) (P97266 whole entry, looked up): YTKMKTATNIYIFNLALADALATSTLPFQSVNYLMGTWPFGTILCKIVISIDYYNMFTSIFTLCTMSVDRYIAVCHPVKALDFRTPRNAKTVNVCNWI
Sequence of Mu-type opioid receptor (Cavia porcellus, UniProt P97266) (P97266 whole entry): as the sequence (P97266 whole entry, looked up) above
T2 sequence (P41145 whole entry): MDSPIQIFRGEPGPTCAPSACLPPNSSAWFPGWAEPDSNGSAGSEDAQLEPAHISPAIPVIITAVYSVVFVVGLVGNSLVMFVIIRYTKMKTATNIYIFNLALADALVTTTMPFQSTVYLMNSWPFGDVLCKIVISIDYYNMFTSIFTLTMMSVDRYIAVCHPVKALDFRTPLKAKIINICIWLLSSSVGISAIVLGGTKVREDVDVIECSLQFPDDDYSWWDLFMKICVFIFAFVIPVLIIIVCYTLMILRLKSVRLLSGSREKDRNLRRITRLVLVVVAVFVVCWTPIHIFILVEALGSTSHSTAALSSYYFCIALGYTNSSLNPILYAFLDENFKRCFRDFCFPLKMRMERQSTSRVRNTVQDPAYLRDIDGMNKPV
T3 sequence (P35372 whole entry): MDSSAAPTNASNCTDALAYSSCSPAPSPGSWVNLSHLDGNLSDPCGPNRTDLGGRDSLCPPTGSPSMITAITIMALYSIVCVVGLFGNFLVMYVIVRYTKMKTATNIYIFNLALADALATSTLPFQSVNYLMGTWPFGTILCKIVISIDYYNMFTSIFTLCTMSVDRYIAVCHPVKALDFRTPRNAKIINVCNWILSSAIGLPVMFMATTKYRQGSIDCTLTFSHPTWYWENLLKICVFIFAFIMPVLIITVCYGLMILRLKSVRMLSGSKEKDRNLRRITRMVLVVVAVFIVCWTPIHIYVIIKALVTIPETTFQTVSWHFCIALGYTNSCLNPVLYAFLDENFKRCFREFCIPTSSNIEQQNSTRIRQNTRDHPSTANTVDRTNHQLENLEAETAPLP

In the case of `COc1ccc2c3c1O[C@H]1C(=O)CC[C@@]4(NC(=O)CCCc5ccc(Cl)cc5)[C@@H](C2)N(CC2CC2)CC[C@]314`, the Ki [1] is reported as 89.4 nM, the Ki [2] is reported as 7.51 nM and the Ki [3] is reported as 3.88 nM. For the same compound, the Activity ([4]; filed as antagonist) was “Antagonist” and the IC50 [5] was 79.9 nM.
In the case of `COc1ccc2c3c1O[C@H]1C(=O)CC[C@@]4(NC(=O)/C=C/Cc5ccc(Cl)cc5)[C@@H](C2)N(CC2CC2)CC[C@]314`, the Ki [1] is reported as 242 nM, the Ki [2] is reported as 25.2 nM and the Ki [3] is reported as 8.07 nM. The Activity ([4]; filed as antagonist) was “Antagonist”.
Compound `COc1ccc2c3c1O[C@H]1C(=O)CC[C@@]4(NC(=O)Cc5ccc(Cl)cc5)[C@@H](C2)N(CC2CC2)CC[C@]314` has a Ki [1] of 51.9 nM, a Ki [2] of 2.59 nM and a Ki [3] of 2.64 nM. The Efficacy [4] was 39%, the Activity ([4]; filed as partial agonist) was “Partial agonist” and the IC50 [5] was 88.7 nM.
`COc1ccc2c3c1O[C@H]1C(=O)CC[C@@]4(O)[C@@H](C2)N(CC2CC2)CC[C@]314` showed a Ki [1] of 272 nM, a Ki [2] of 128 nM and a Ki [3] of 85.6 nM. For the same compound, the Activity ([4]; filed as antagonist) was “Antagonist” and the IC50 [5] was 1000 nM.
`COc1ccc2c3c1O[C@H]1C(=O)CC[C@@]4(NCCc5ccc(Cl)cc5)[C@@H](C2)N(CC2CC2)CC[C@]314` showed a Ki [1] of 33.8 nM, a Ki [2] of 13.1 nM and a Ki [3] of 1.33 nM. For the same compound, the Efficacy [4] was 39%, the Activity ([4]; filed as partial agonist) was “Partial agonist” and the IC50 [5] was 63 nM.
`O=C(CCc1ccc(Cl)cc1)N[C@@]12CCC(=O)[C@@H]3Oc4c(O)ccc5c4[C@@]31CCN(CC1CC1)[C@@H]2C5` was tested, and the Ki [6] was 0.65 nM, the Ki [7] was 0.04 nM and the Activity ([4]; filed as antagonist) was “Antagonist”. For the same compound, the Ratio Ki [8] was 15, the Ratio Ki [9] was 16.2 and the IC50 [5] was 0.03 nM.
In the case of `COc1ccc2c3c1O[C@H]1C(=O)CC[C@@]4(NC(=O)C/C=C/c5ccc(Cl)cc5)[C@@H](C2)N(CC2CC2)CC[C@]314`, the Ki [1] is reported as 104 nM, the Ki [2] is reported as 21.5 nM and the Ki [3] is reported as 8.19 nM. For the same compound, the Activity ([4]; filed as antagonist) was “Antagonist” and the IC50 [5] was 118 nM.
With `O=C1CC[C@@]2(NCCCc3ccc(Cl)cc3)[C@H]3Cc4ccc(O)c5c4[C@@]2(CCN3CC2CC2)[C@H]1O5` the Ki [6] was 1.9 nM, the Ki [7] was 0.13 nM and the Activity ([4]; filed as antagonist) was “Antagonist”. For the same compound, the Ratio Ki [8] was 8.5, the Ratio Ki [9] was 14.6 and the IC50 [5] was 0.02 nM.
With `COc1ccc2c3c1O[C@H]1C(=O)CC[C@@]4(NCC/C=C/c5ccc(Cl)cc5)[C@@H](C2)N(CC2CC2)CC[C@]314` the Ki [1] was 24.8 nM, the Ki [2] was 33.5 nM and the Ki [3] was 1.15 nM. The Activity ([4]; filed as antagonist) was “Antagonist” and the IC50 [5] was 148 nM.
For `COc1ccc2c3c1O[C@H]1C(=O)CC[C@@]4(NC/C=C/Cc5ccc(Cl)cc5)[C@@H](C2)N(CC2CC2)CC[C@]314`, the Ki [1] was 94.9 nM, the Ki [2] was 25.9 nM and the Ki [3] was 6.76 nM. The Activity ([4]; filed as antagonist) was “Antagonist” and the IC50 [5] was 96.8 nM.
`O=C1CC[C@@]2(NCCCCc3ccc(Cl)cc3)[C@H]3Cc4ccc(O)c5c4[C@@]2(CCN3CC2CC2)[C@H]1O5` showed a Ki [1] of 2.18 nM, a Ki [2] of 5.27 nM and a Ki [3] of 0.96 nM. For the same compound, the Activity ([4]; filed as antagonist) was “Antagonist” and the IC50 [5] was 0.67 nM.
Compound `COc1ccc2c3c1O[C@H]1C(=O)CC[C@@]4(NCCCCc5ccc(Cl)cc5)[C@@H](C2)N(CC2CC2)CC[C@]314` has a Ki [1] of 55.9 nM, a Ki [2] of 41.5 nM and a Ki [3] of 2.23 nM. For the same compound, the Activity ([4]; filed as antagonist) was “Antagonist” and the IC50 [5] was 61.1 nM.
Compound `O=C1CC[C@@]2(NCC/C=C/c3ccc(Cl)cc3)[C@H]3Cc4ccc(O)c5c4[C@@]2(CCN3CC2CC2)[C@H]1O5` has a Ki [1] of 2.1 nM, a Ki [2] of 3.69 nM and a Ki [3] of 1 nM. The Activity ([4]; filed as antagonist) was “Antagonist” and the IC50 [5] was 1.17 nM.
`COc1ccc2c3c1O[C@H]1C(=O)CC[C@@]4(NC/C=C/c5ccc(Cl)cc5)[C@@H](C2)N(CC2CC2)CC[C@]314` gave a Ki [6] of 53.6 nM, a Ki [7] of 0.7 nM and a Ratio Ki [8] of 63.6. It also gave a Ratio Ki [9] of 76.6.
For `COc1ccc2c3c1O[C@H]1C(=O)CC[C@@]4(NC(=O)/C=C/c5ccc(Cl)cc5)[C@@H](C2)N(CC2CC2)CC[C@]314`, the Activity ([4]; filed as antagonist) was “Antagonist” and the IC50 [5] was 7.16 nM.
`O=C1CC[C@@]2(NC/C=C/Cc3ccc(Cl)cc3)[C@H]3Cc4ccc(O)c5c4[C@@]2(CCN3CC2CC2)[C@H]1O5` gave a Ki [1] of 6.65 nM, a Ki [2] of 3.72 nM and a Ki [3] of 1.89 nM. The Activity ([4]; filed as antagonist) was “Antagonist” and the IC50 [5] was 3.35 nM.
In the case of `O=C(C/C=C/c1ccc(Cl)cc1)N[C@@]12CCC(=O)[C@@H]3Oc4c(O)ccc5c4[C@@]31CCN(CC1CC1)[C@@H]2C5`, the Ki [1] is reported as 3.25 nM, the Ki [2] is reported as 4.94 nM and the Ki [3] is reported as 1.87 nM. The Activity ([4]; filed as antagonist) was “Antagonist” and the IC50 [5] was 1.7 nM.
Compound `O=C(CCCc1ccc(Cl)cc1)N[C@@]12CCC(=O)[C@@H]3Oc4c(O)ccc5c4[C@@]31CCN(CC1CC1)[C@@H]2C5` has a Ki [1] of 3.85 nM, a Ki [2] of 2.95 nM and a Ki [3] of 1.34 nM. The Activity ([4]; filed as antagonist) was “Antagonist” and the IC50 [5] was 1.37 nM.
With `O=C(Cc1ccc(Cl)cc1)N[C@@]12CCC(=O)[C@@H]3Oc4c(O)ccc5c4[C@@]31CCN(CC1CC1)[C@@H]2C5` the Ki [1] was 1.51 nM, the Ki [2] was 1 nM and the Ki [3] was 0.73 nM. For the same compound, the Efficacy [4] was 29%, the Activity ([4]; filed as partial agonist) was “Partial agonist” and the Activity [10] was 10. For the same compound, the IC50 [5] was 2.41 nM.
For `O=C(/C=C/c1ccc(Cl)cc1)N[C@@]12CCC(=O)[C@@H]3Oc4c(O)ccc5c4[C@@]31CCN(CC1CC1)[C@@H]2C5` [CLOCINNAMOX], the Activity ([4]; filed as antagonist) was “Antagonist”, the Activity [11] was “Active” and the IC50 [5] was 0.19 nM.
`COc1ccc2c3c1O[C@H]1C(=O)CC[C@@]4(NCCCc5ccc(Cl)cc5)[C@@H](C2)N(CC2CC2)CC[C@]314` was tested, and the Ki [6] was 78.6 nM, the Ki [7] was 0.59 nM and the Activity ([4]; filed as antagonist) was “Antagonist”. For the same compound, the Ratio Ki [8] was 53, the Ratio Ki [9] was 133 and the IC50 [5] was 1.66 nM.
With `O=C1CC[C@@]2(NC/C=C/c3ccc(Cl)cc3)[C@H]3Cc4ccc(O)c5c4[C@@]2(CCN3CC2CC2)[C@H]1O5` the Ki [12] was 0.32 nM, the Ki [13] was 0.91 nM and the Ki [14] was 0.63 nM.
In the case of `COc1ccc2c3c1O[C@H]1C(=O)CC[C@@]4(NC(=O)CCc5ccc(Cl)cc5)[C@@H](C2)N(CC2CC2)CC[C@]314`, the Ki [6] is reported as 6.5 nM, the Ki [7] is reported as 0.24 nM and the Activity ([4]; filed as antagonist) is reported as “Antagonist”. It also gave a Ratio Ki [8] of 21.2, a Ratio Ki [9] of 27.1 and an IC50 [5] of 0.76 nM.
For `O=C1CC[C@@]2(NCCc3ccc(Cl)cc3)[C@H]3Cc4ccc(O)c5c4[C@@]2(CCN3CC2CC2)[C@H]1O5`, the Ki [1] was 1.91 nM, the Ki [2] was 1.53 nM and the Ki [3] was 0.86 nM. The Efficacy [4] was 34%, the Activity ([4]; filed as partial agonist) was “Partial agonist” and the IC50 [5] was 1.59 nM.
